# TRPC4 potent – TRPC4 (mouse) allosteric potentiation. HEK293 TRPC4beta/mu-opioid, DAMGO EC20, Fluo-4 Ca2+ flux; stronger effect = higher value. B-score at 10 µM. hit rate 0.42% among 310,000. AID 2227;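 active = B-score of calcium response area above 5 SD of library B-scores, with initial fluorescence ratio within 5 SD of library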;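 note: B-score of integrated fluorescence ratio over time as area under calcium response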
# TRPC6 inh – blocks the mouse TRPC6 cation channel; Q61143; HEK293-TRPC6, membrane potential dye, ACh-evoked depolarization; stronger effect = lower value; B-score at 10 µM; hit rate 1.1% among 310,000;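 active = B-score under library mean minus 3 SD, initial fluorescence not abnormally high, positive integrated signal ratio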;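 note: B-score derived from integrated fluorescence ratio over the kinetic read; more negative B-score means stronger inhibition of depolarization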
# Target sequence (Q61143 whole entry, looked up): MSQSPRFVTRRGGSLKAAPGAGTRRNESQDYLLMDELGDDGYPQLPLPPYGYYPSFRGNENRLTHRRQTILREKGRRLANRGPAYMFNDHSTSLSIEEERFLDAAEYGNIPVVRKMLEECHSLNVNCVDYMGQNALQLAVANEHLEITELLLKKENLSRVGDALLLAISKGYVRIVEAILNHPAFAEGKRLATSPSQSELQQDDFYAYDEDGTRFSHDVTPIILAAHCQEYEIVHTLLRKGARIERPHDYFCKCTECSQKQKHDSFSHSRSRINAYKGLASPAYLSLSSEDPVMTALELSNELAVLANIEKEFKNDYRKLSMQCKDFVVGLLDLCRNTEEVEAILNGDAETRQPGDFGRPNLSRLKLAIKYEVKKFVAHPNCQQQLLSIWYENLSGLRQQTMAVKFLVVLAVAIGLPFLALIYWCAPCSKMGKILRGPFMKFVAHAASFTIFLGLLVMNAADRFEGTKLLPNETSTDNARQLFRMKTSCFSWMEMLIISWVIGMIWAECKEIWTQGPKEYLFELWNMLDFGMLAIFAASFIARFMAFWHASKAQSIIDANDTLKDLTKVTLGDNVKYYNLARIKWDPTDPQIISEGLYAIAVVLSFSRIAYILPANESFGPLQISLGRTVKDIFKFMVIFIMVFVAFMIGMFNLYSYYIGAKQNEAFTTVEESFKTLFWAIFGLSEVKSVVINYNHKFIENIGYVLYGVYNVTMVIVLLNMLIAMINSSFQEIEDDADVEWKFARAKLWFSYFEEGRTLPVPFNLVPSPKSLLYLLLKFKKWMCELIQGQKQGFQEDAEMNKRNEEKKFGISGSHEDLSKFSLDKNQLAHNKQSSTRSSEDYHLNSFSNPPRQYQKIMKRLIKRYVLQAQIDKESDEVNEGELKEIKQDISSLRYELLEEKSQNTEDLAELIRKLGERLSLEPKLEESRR
# TRPC4 inh – TRPC4 (mouse) channel inhibition; B-score at 10 µM; HEK293 TRPC4beta/mu-opioid, DAMGO-evoked Fluo4 calcium flux; stronger effect = lower value; hit rate 0.39% among 300,000; Q9QUQ5;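 active = B-score over 3 SD under the library average, no early fluorescence shift, positive overall ratio signal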
#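 System: stable TRPC4beta/mu-opioid receptor HEK293 cells; Dosing: single-point compound dosing; Measured by: Fluo4 Ca2+ flux fluorescence; Read-out basis: per-well B score of integrated baseline-normalized Fluo4 ratio.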
# TRPC4 agonist – activators of mouse TRPC4 channel; B-score at 10 µM; hit rate 0.49% among 310,000; HEK293 TRPC4beta/mu-opioid, Fluo4 calcium fluorescence; stronger effect = higher value; Q9QUQ5;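 active = B-score above 5 SD of library B-scores, and initial fluorescence ratio not above library mean plus 5 SD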;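 note: positive B-score marks a calcium rise read as TRPC4 activation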
#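 Incubation: 45 min room-temperature Fluo4 loading, 110 s read / System: HEK293 cells stably co-expressing mouse TRPC4beta and mu-opioid receptor / Signal: Fluo4 fluorescence, kinetic / Control set: buffer (low) and maximal DAMGO (high) / Measure: integrated baseline-normalised fluorescence ratio, converted to per-well B score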
# TRPC6 activator – activates the mouse TRPC6 cation channel. Q61143. HEK293-TRPC6 membrane potential dye fluorescence; stronger effect = higher value. B-score at 10 µM. hit rate 0.13% among 310,000;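 active = B-score of the integrated fluorescence ratio above library mean plus 3 SD, and starting fluorescence ratio within library mean plus 5 SD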;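 note: higher score means more depolarization so channel activation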
# TRPC4 sel inh 2 – mouse TRPC4 off-target activity of TRPC6 inhibitors, second screen; shares compounds with TRPC6 inh; inhibition, % at 10 µM; hit rate 42% among 920; HEK293 TRPC4/MOR, membrane potential dye fluorescence; channel activated by saturating DAMGO dose;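 active = compounds whose fluorescence signal differed from control wells by over 3 SD, either direction, in both duplicate plates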
# TRPC4 spec – selectivity of TRPC6 inhibitors: effect on mouse TRPC4; activity change, negative = inhibition, % at 10 µM; HEK293 TRPC4/mu-opioid, membrane potential fluorescence; hit rate 61% among 920; shares compounds with TRPC6 inh;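 active = rise or fall in signal beyond 3 SD of buffer-only wells in both replicate plates, either sign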;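 note: integrated kinetic ratio of fluorescence range over baseline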
# HEK293 MPD ctr 2-1 – parental HEK293 nonspecific activity of TRPC6 inhibitors, second screen; shares compounds with TRPC6 inh; parental HEK293 membrane potential dye fluorescence; maximal acetylcholine challenge after compound addition; signal change vs control, % at 10 µM; hit rate 31% among 920; AID 2779;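 active = membrane potential signal moving either way by over 3 SD of the maximum-effect control, in both duplicate plates, meaning non-specific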
# HEK293 MPD ctr-1 – parental HEK293 nonspecific activity of TRPC6 inhibitors | shares compounds with TRPC6 inh | parental HEK293 membrane potential dye fluorescence | membrane potential signal change, % at 10 µM | AID 2780 | hit rate 60% among 920;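 active = membrane potential signal shifting up or down by more than 3 SD of buffer-only wells, on both duplicate plates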
# HEK293 MPD ctr-2 – checks TRPC6 modulator effects in parental HEK293 cells; membrane potential dye fluorescence; membrane potential signal change, % at 10 µM; hit rate 51% among 2,400; shares compounds with TRPC6 inh;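 active = membrane potential signal moves up or down beyond 5 SD from buffer-only wells, on both duplicate plates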
# HEK293 MPD ctr 2-2 – second check of TRPC6 modulator effects in parental HEK293 cells; shares compounds with TRPC6 inh; membrane potential dye fluorescence; after compound, maximal acetylcholine stimulation; inhibition, % at 10 µM; hit rate 14% among 2,400;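 active = membrane potential signal drops by more than 5 SD from the mean control signal, in both duplicate plates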;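 note: plate controls were acetylcholine ECmax control wells for no effect and buffer only wells for full effect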
# TRPC4 ctr mod – mouse TRPC4 off-target activity of TRPC6 modulators; shares compounds with TRPC6 inh; HEK293 TRPC4/mu-opioid, membrane potential fluorescence; percent change from control (negative = decrease, positive = increase), % at 10 µM; hit rate 69% among 2,400; AID 488927;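 active = membrane potential signal moved up or down beyond 5 SD of buffer control wells, in both duplicate plates, actives on both sides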;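 note: plate controls were assay buffer wells for no effect and DAMGO maximal-effect wells for full effect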
# TRPC4/MOR inh 2 – second check of whether TRPC6 modulators also affect mouse TRPC4. shares compounds with TRPC6 inh. HEK293 TRPC4/mu-opioid, membrane potential dye fluorescence; stimulated with maximal-effect DAMGO. inhibition, % at 10 µM. hit rate 55% among 2,400. AID 488928;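 active = drop in membrane potential signal beyond 5 SD of the control wells in both duplicate plates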;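 note: TRPC4 counter screen for TRPC6 hits run under conditions tuned for TRPC6 not TRPC4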
# TRPC6 inh conf – mouse TRPC6 inhibitor confirmation | shares compounds with TRPC6 inh | HEK293-TRPC6, membrane potential dye, ACh-evoked depolarization | inhibition, % at 10 µM | hit rate 43% among 3,300 | AID 488960;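 active = fluorescence ratio falls more than 5 SD below the full-stimulation control mean, in both duplicate runs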;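 note: integrated fluorescence ratio of peak minus minimum over baseline after agonist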
# TRPC6 act conf – mouse TRPC6 activator confirmation | shares compounds with TRPC6 inh | HEK293-TRPC6 membrane potential dye fluorescence, FDSS | activation, % at 10 µM | hit rate 11% among 2,800;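 active = ratio signal rise beyond 5 SD above unstimulated control wells' mean, seen in both duplicate runs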;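 note: plate controls were buffer EC0 wells for no effect and acetylcholine ECmax response for full effect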
# Numbers without * were called inactive; i = inactive; . = no result shown; + = active, no number. Sampled rows, rich in hits. Any-hit rate of the full collection: about 2.3%.
SMILES,TRPC4 potent,TRPC6 inh,TRPC4 inh,TRPC4 agonist,TRPC6 activator,HEK293 MPD ctr-2,HEK293 MPD ctr 2-2,TRPC4 ctr mod,TRPC4/MOR inh 2,TRPC6 inh conf,TRPC6 act conf,others
O=C(Nc1cc([N+](=O)[O-])ccc1N1CCCC1)c1ccccc1,i,i,i,i,i,.,.,.,.,.,.,
CC(Oc1ccc2c3c(c(=O)oc2c1)CCC3)C(=O)NC1CCN(Cc2ccccc2)CC1 (stereo unspecified),i,-6.3*,i,i,i,i,i,-14%*,74%*,58%*,i,
CC(=O)N1CCc2cc(S(=O)(=O)C(C)CC(=O)Nc3ccc(OC(F)(F)F)cc3)ccc21 (stereo unspecified),i,i,i,i,i,.,.,.,.,.,.,
CCOc1ccc(Br)cc1C1=NN(C(C)=O)C(c2ccc([N+](=O)[O-])s2)O1 (stereo unspecified),i,i,i,i,i,.,.,.,.,.,.,
Cc1cc2nc3s/c(=C/c4ccc(-c5ccccc5C(=O)O)o4)c(=O)n3c2cc1C,12*,i,i,143*,56*,+,i,395%*,i,i,720%*,
NNc1nnc2c3cc(F)ccc3n(Cc3ccccc3)c2n1,i,i,i,i,i,.,.,.,.,.,.,
CN(C)CC/C=C1/c2ccccc2Sc2ccc(Cl)cc21,i,-5.3*,i,i,i,i,i,9.0%*,54%*,48%*,i,
COc1ccccc1CN1CC(C(=O)N(Cc2cnn(C)c2)C(C)C)CCC1=O (stereo unspecified),i,i,i,i,i,.,.,.,.,.,.,
CN1CCN(C2=Nc3cc(Cl)ccc3Nc3ccccc32)CC1,i,-6.9*,i,i,i,.,.,.,.,i,i,TRPC4 sel inh 2=i;TRPC4 spec=i;HEK293 MPD ctr 2-1=-2.0%*;HEK293 MPD ctr-1=i
CNC(=S)N1N=C(c2ccc(C)cc2)CC1c1ccc(OC)cc1 (stereo unspecified),i,i,i,i,i,.,.,.,.,.,.,
O=C(c1ccc(CNS(=O)(=O)c2cccc(Cl)c2)cc1)N1CCCCC1,i,i,i,i,i,.,.,.,.,.,.,
O=C(CN1C(=O)NC2(CCCC2)C1=O)Nc1cc(Cl)ccc1N1CCCCC1,i,i,i,i,i,.,.,.,.,.,.,
CCOC(=O)c1c(-c2ccccc2)oc2cc(CN(C)C)c(O)c(CN(C)C)c12,i,-7.7*,i,i,i,.,.,.,.,i,i,TRPC4 sel inh 2=i;TRPC4 spec=i;HEK293 MPD ctr 2-1=270%*;HEK293 MPD ctr-1=i
CC(C)(C)OC(=O)NC1CC2CCCC(C1)N2Cc1ccccc1 (stereo unspecified),i,-5.6*,i,i,i,i,88%*,14%*,29%*,74%*,.,
Cc1cc(C)nc(NC2=NC3CCCCC3N2)n1 (stereo unspecified),i,-8.9*,i,i,i,192%*,128%*,-10%*,54%*,56%*,i,
CCOc1cc(C(=S)N2CCC(O)CC2)ccc1OS(=O)(=O)c1ccc(Br)cc1,i,-8.4*,i,i,i,.,.,.,.,i,i,TRPC4 sel inh 2=i;TRPC4 spec=i;HEK293 MPD ctr 2-1=i;HEK293 MPD ctr-1=i
CCN1CCN(CC(=O)Nc2c(OC)cccc2OC)CC1,i,i,i,i,i,.,.,.,.,.,.,
CCOc1ccc(NC(=S)NCc2ccc3[nH]c(C)cc3c2)cc1,i,-8.1*,i,i,i,.,.,.,.,i,i,TRPC4 sel inh 2=i;TRPC4 spec=-9.5%*;HEK293 MPD ctr 2-1=i;HEK293 MPD ctr-1=-150%*
NC(=O)COC(=O)c1ccccc1SCC(=O)NC1CCCCCC1,i,i,i,i,i,.,.,.,.,.,.,
COc1cccc(NC(=O)c2ccccc2Oc2ccccc2)c1,i,-5.3*,i,i,i,i,i,14%*,i,i,i,
Nc1nc(N2CCN(C(=O)c3ccco3)CC2)nc2ccccc12,i,-7.5*,i,i,i,.,.,.,.,i,i,TRPC4 sel inh 2=i;TRPC4 spec=-23%*;HEK293 MPD ctr 2-1=i;HEK293 MPD ctr-1=-412%*
COc1ccc(C)cc1Nc1nc(N)c2ccccc2n1,i,-10*,i,i,i,-221%*,112%*,-52%*,91%*,100%*,i,
Cc1nn(-c2cc(N3CCCCCC3)ccc2[N+](=O)[O-])c(=O)c2ccccc12,i,i,i,i,i,.,.,.,.,.,.,
COc1cccc2c1nc(C)c1cc(C)oc12,i,-5.8*,i,i,i,-316%*,i,-54%*,42%*,i,i,
CCOc1ccc(CNc2ccc3c(c2)ncn3C(C)(C)C)cc1,i,-8.5*,i,i,i,.,.,.,.,66%*,i,TRPC4 sel inh 2=i;TRPC4 spec=i;HEK293 MPD ctr 2-1=i;HEK293 MPD ctr-1=i
O=C(O)Cn1c(=O)c2c3c(sc2n(Cc2ccc(Cl)cc2Cl)c1=O)CCCC3,i,i,i,i,i,.,.,.,.,.,.,
CCN1CCN(c2c(C=O)c(Cl)nc3ccc(OC)cc23)CC1,i,-7.5*,i,78*,i,-276%*,72%*,i,54%*,58%*,i,
Cc1ccc2cccnc2c1N,i,i,i,i,i,.,.,.,.,.,.,

# From PubChem
